# Hits are enriched below; roughly 5.7% of the tested compounds scored in any of these assays.
# Calb FLC – C. albicans growth modulation with fluconazole; C. albicans CaCi-2 (fluconazole-resistant clinical isolate) + fluconazole, Alamar Blue growth, 48 h; growth inhibition, % (test concentration not listed); 300,000 compounds, 0.57% hits; AID 1979;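 active = growth inhibition above about 58% in most replicates, limit read from the data, passing the limit was not always enough; inconclusive = exactly half the replicates above a set limit; inactive = most replicates below a set limit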;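 also: all wells also contain fluconazole at 8 µg/ml as a sub-toxic cotreatment; 0% = median of DMSO wells and 100% = median of geldanamycin control wells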
# T cruzi inh – blocks replication of Trypanosoma cruzi; T. cruzi beta-gal in NIH3T3, luminescence, 90 h; inhibition, % (no concentration beside the values); 300,000 compounds, 1.4% hits;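 active = mean inhibition across valid replicates above about 55%, limit read from the data; inconclusive = mean below that limit but half or more replicates reach it; inactive = mean below it, under half of replicates reach it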;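 also: signal also drops with host cell toxicity which is not excluded here; 0% = plate median of DMSO wells and 100% = zero luminescence signal; higher percent means less beta-gal luminescence so fewer parasites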
#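 compound dosing = single 50 nL compound addition per well in DMSO | material = NIH/3T3 host cells with β-galactosidase reporter T. cruzi | input = 5,000 host fibroblasts per well | timing = ≥90 h infection period, 3 h prior cell attachment | read-out basis = percent inhibition of parasite-derived β-gal signal | detection = GalScreen β-gal luminescence, detergent lysis, 60 min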
# Beta cell apopt – beta cell apoptosis inhibition | AID 435005 | 300,000 compounds, 0.8% hits | INS-1E cytokine-induced death, ATP luminescence, 48 h; percent of positive-control rescue, neutral wells zero | protection from apoptosis, % (test concentration not listed);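 active = Every replicate reaches about 75%, or at least half do and their mean reaches it too, limit read from the data; inconclusive = At least half of replicates reach the limit but their mean does not; inactive = Under half of replicates reach the limit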;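 also: 0% = cytokine-treated negative control wells and 100% = positive control rescue; higher means more ATP so stronger rescue from cytokine killing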
# SKKanGAS inh – SKKanGAS growth inhibition; AID 1662; inhibition, % at 7.5 µM; 300,000 compounds, 1.3% hits; S. pyogenes SKKanGAS, kanamycin growth, BacTiter-Glo, 6 h;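 active = mean replicate score, as percent of positive control median, at least 50; inconclusive = mean below 50 but one replicate at or above 50; inactive = mean and every replicate below 50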;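 also: strain carries kanamycin resistance gene driven by streptokinase promoter and grows in 40 µg/ml kanamycin; loss of luminescence reflects streptokinase promoter inhibition or plain growth inhibition; 0% = median of DMSO wells and 100% = positive control at its reference dose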
# CSC inhib – blocks cancer stem cells | cancer stem cell-like cells viability, luminescence | inhibition, % at 7.5 µM | 300,000 compounds, 1.1% hits | AID 2717; in the data active = inhibition above about 75%; inconclusive = no clear call, values can overlap the other calls; tested in HMLE shEcad cells
# Mdm2-MdmX inh – inhibitors of human Mdm2/MdmX interaction. inhibition, % at 8 µM. O15151+Q00987. 330,000 compounds, 3% hits. SaOS-2 split-luciferase Mdm2/MdmX complementation, luminescence;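 active = inhibition of at least 50% at 8 µM in the primary screen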
# Target sequence (O15151 whole entry, looked up): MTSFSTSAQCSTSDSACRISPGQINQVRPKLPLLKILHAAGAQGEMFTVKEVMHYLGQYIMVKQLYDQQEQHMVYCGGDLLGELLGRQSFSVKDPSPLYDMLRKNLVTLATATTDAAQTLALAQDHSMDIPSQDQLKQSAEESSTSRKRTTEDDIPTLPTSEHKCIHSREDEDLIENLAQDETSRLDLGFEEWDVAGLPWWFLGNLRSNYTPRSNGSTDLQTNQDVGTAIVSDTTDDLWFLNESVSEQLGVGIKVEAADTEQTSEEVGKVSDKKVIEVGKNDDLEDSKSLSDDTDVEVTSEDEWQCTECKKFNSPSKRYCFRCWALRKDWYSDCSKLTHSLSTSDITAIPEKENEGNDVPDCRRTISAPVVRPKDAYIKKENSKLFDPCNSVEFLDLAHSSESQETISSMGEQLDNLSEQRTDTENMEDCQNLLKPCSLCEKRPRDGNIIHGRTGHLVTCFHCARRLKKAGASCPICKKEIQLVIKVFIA
# Target sequence (Q00987 whole entry, looked up): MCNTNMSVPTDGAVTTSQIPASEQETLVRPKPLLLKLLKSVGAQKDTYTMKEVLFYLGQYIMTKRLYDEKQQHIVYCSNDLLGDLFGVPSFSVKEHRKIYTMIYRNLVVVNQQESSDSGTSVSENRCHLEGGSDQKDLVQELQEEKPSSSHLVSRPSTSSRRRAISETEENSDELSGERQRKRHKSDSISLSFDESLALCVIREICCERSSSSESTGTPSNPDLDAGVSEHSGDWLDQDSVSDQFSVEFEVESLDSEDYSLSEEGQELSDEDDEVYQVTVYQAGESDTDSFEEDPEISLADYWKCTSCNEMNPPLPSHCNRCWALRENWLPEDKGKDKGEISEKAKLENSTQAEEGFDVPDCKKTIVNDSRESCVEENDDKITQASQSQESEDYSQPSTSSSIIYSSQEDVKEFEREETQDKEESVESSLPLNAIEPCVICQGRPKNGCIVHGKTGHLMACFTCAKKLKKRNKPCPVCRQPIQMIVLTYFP
# The depositor's hits bear a star; ? = inconclusive; nt = no result shown.
SMILES,Calb FLC,T cruzi inh,Beta cell apopt,SKKanGAS inh,CSC inhib,Mdm2-MdmX inh
Cc1cc(=O)oc2c(C)c(OC(C)C(=O)NCc3ccccn3)ccc12 (stereo unspecified),nt,7,1,-3,-2,-24
CC(C)(C)c1ccc(OCC(=O)NNC(=S)NC(=O)c2ccccc2[N+](=O)[O-])c(Br)c1,-2,-7,-3,100*,27,18
Cc1oc(-c2ccc(Cl)cc2)nc1CN1CCC(C(=O)N2CCN(Cc3ccccc3)CC2)CC1,4,-27,11,-5,2,48
COc1cc(/C=C2\SC(=O)N(CCNC(=O)c3c(C)noc3C)C2=O)cc(OC)c1OC,nt,nt,3,nt,-9,24
Fc1ccc2c(c1)C(c1ccncc1)=NNC(c1cccnc1)=N2,81*,-5,-4,4,-10,13
COc1cc(C(=O)N/N=C(\c2ccccc2)c2ccccn2)cc(OC)c1OC,-4,55*,86*,23,36,46
Cc1sc2ncnc(N3CCC(C(=O)N(CC(C)C)c4nc5ccccc5s4)CC3)c2c1C,0,32,11,28,3,27
C=CCc1cccc(/C=N/NC(=O)c2ccccc2Br)c1O,10,61*,70,11,57,38
CCCCCC1CCC(c2n[nH]c(=S)n2C)CC1 (stereo unspecified),99*,70*,12,6,31,-10
O=C(N/N=C/c1cc(Br)ccc1O)c1ccncc1,-18,21,53,104*,3,20
Cc1ccc(N2C(=O)CC(N(CCc3ccccc3)C(=S)Nc3ccc(N(C)C)cc3)C2=O)cc1 (stereo unspecified),-19,13,3,23,95*,19
c1cnc(SCCOc2ccc3c(c2)CCC3)nc1,101*,-7,-10,7,9,-168
COC(=O)CSc1nnc(CCc2ccccc2)n1C,3,-8,8,0,30,-9
C=CCC(C(=O)OC)(C(=O)OC)c1ccc(C(F)(F)F)cc1[N+](=O)[O-],-15,-6,-2,-1,0,-19
Cc1cc(C)c(C(=O)Cn2cnc3cc([N+](=O)[O-])ccc3c2=O)cc1C,-3,68*,-1,3,7,0
Cc1cccc(NC(=S)N(CCc2nc3cc(C)c(C)cc3[nH]2)Cc2cccnc2)c1,5,79*,nt,-4,nt,14
C#CCOCCOCCOCCNc1nc(N2CCN(C(=O)CCCCCCCCCCNC(=O)[C@H](CCCN=C(N)N)n3cc(C[C@@H](C)CC)nn3)CC2)nc(N2CCN(C(=O)CCCCCCCCCCNC(=O)[C@@H]([C@H](C)CC)n3cc(CCCCCN)nn3)CC2)n1,nt,nt,107*,nt,168*,43
CC1S/C(=N\N=C\c2cccc([N+](=O)[O-])c2)N(C(C)(C)C)C1=O (stereo unspecified),-6,8,11,-5,81*,17
OC(CN1CCN(c2ccccn2)CC1)Cn1c2ccc(Cl)cc2c2cc(Cl)ccc21 (stereo unspecified),10,43,3,43,105*,39
COc1ccc(C(=O)C2CCCN(C(=O)c3ccc4nccnc4c3)C2)c(C)c1 (stereo unspecified),3,-1,-1,1,3,8
CC(C)(C)C(=O)Cn1ncc(N2CCCC2)c(Br)c1=O,4,-7,0,-3,-1,14
O=c1c2ccccc2oc2ccc(-c3ccc4cc[nH]c4c3)cc12,nt,nt,-4,nt,89*,-106
CSc1ccccc1OCc1cc(C(=O)NCCCn2nc(C)cc2C)no1,7,18,1,9,10,6
CC(=O)c1cccc(NC(=O)CSc2nnnn2C2CCCC2)c1,-7,0,nt,3,nt,4
Cc1cc(C(=O)N/N=C/c2cccc3ccccc23)c(C)o1,9,-3,6,-9,10,1
SMILES,Calb FLC,T cruzi inh,Beta cell apopt,SKKanGAS inh,CSC inhib,Mdm2-MdmX inh
Cc1cc(SCC(=O)c2cccs2)n2nc(C)c(-c3ccc(Cl)cc3)c2n1,3,15,26,28,78*,47
CCNC1=C(Cl)C(=O)c2ccccc2C1=O,-15,-14,55,11,-7,16
Cc1ccc(-c2csc3ncnc(N4CCc5ccccc5C4)c23)cc1,-3,27,9,23,17,24
O=C(/C(N=Nc1cccc(C(F)(F)F)c1)=C(/O)c1cccs1)C(F)(F)F,6,10,23,24,140*,40
Cc1nn(CC(=O)Nc2ccc3c(c2)CCC3)c(C)c1[N+](=O)[O-],nt,nt,2,nt,-2,-12
S=c1nc(SCc2ccccc2)[nH]c2ccccc12,35,25,3,76*,55,-10
CC1(C)CC(=O)C=C(Nc2ccc([N+](=O)[O-])cc2)C1,78*,-6,-5,-3,-11,10
C[C@@]12CCC3[C@@](CCC4[C@@]3(C)CCC[C@@]4(C)C(=O)N3CCOCC3)(CC1=O)C2 (stereo partly specified),nt,nt,-6,nt,-13,-12
CCCCN1C(=O)C(O)(CC(=O)c2c(C)n[nH]c2C)c2cc(Br)ccc21 (stereo unspecified),-7,1,-4,4,-6,7
NCC(c1ccco1)c1c[nH]c2ccccc12 (stereo unspecified),3,2,nt,7,nt,-9
Oc1ccc(Br)cc1-c1n[nH]c(=S)n1Cc1ccccc1,18,-3,-2,32,-1,14
O=C(NC1CCN(Cc2ccccc2)CC1)c1ccc(S(=O)(=O)NCc2ccco2)cc1,-1,73*,8,4,2,2
COc1ccccc1NC(=O)c1ccc(NC(=O)c2cc3c(s2)CCC3)cc1,7,21,10,73*,-9,23
CCc1cccc2c(C(=O)COC(=O)c3ccc(O)cc3)c[nH]c12,-3,56*,0,-16,40,10
CCCCN(C(=O)C1CCCC1)C1CCS(=O)(=O)C1 (stereo unspecified),-2,-6,nt,-2,nt,-14
Nc1nc(-c2ccccc2)c(-c2ccc([N+](=O)[O-])cc2)s1,0,-8,93*,-1,38,43
C/C(=N\NC(=O)C1CC1)c1ccc(Cl)c(Cl)c1,-7,3,4,-2,-14,-19
O=C(Nc1cccc(-c2csc(Nc3ccc(Cl)cc3)n2)c1)c1ccccc1,0,30,27,91*,8,41
CC(C)(C)C(=O)NC1CC2CCCC(C1)N2C(=O)Nc1ccccc1 (stereo unspecified),2,5,1,1,-3,-15
CCCc1cc2c(cc1NC(=O)c1ccccc1C)OCO2,-3,-9,-1,1,-6,-31
